Columns and labels:
[1] = molecular target: T1, Polyunsaturated fatty acid 5-lipoxygenase (Homo sapiens, UniProt P09917); experiment: Inhibition of human neutrophil 5-lipoxygenase
T1 sequence (P09917 whole entry): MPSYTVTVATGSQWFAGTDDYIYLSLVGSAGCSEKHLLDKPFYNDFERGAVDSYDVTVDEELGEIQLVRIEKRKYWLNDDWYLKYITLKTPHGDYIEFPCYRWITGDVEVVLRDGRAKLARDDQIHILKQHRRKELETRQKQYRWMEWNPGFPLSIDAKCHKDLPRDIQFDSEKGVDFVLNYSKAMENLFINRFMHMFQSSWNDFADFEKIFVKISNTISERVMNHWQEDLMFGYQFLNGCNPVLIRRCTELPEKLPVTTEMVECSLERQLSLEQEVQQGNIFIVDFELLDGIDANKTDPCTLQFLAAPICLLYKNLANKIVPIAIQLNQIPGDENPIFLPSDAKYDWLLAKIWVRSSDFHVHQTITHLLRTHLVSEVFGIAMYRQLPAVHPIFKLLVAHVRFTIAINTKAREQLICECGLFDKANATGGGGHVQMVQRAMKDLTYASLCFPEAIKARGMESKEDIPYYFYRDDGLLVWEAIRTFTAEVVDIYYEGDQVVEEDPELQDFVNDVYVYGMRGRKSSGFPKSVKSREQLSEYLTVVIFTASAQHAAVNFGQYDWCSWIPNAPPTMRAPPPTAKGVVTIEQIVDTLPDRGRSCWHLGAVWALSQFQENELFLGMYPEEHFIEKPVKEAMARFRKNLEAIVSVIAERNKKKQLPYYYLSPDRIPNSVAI

[2] = organism: Cavia porcellus; experiment: Inhibition of cell influx (total cells) in guinea pig; type: functional
Method in brief: (§1)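 Male Hartley guinea pigs (250–300 g), ovalbumin-sensitized, fasted, pretreated 60 min before challenge with pyrilamine (10 mg/kg ip), indomethacin (10 mg/kg ip) and test agent (ip as 5% Tween 80 suspension). Challenged with aerosolized ovalbumin; 4 h later anesthetized and exsanguinated for late-phase inflammatory cell influx counts (total cells, PMN).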

[3] = tested on: Cavia porcellus; experiment: Inhibition of antigen-induced leukotriene-mediated bronchoconstriction in conscious guinea pig at the dose of 30mg/Kg, ip; type: functional
Method in brief: (§2)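 Male Hartley guinea pigs (250–300 g), actively ovalbumin-sensitized, fasted 18 h, anesthetized, pleural pressure transducer fitted. Dosed 60 min before aerosolized ovalbumin challenge with pyrilamine (10 mg/kg ip), indomethacin (10 mg/kg ip) and test agent (ip as 5% Tween 80 suspension). Head-out plethysmography after recovery; Cdyn mean change from baseline over 5–15 min post-challenge vs controls; 5–10 animals per dose; Dunnett's test.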

[4] = molecular target: T2, Cyclooxygenase (Homo sapiens, UniProt P35354+P23219); experiment: Inhibition of human platelet Prostaglandin G/H synthase
[5] = organism: Cavia porcellus; experiment: Inhibition of cell influx (PMN) in guinea pig; type: functional; method in brief: as §1
[6] = tested on: Cavia porcellus; experiment: Inhibition of antigen-induced leukotriene-mediated bronchoconstriction in conscious guinea pig at the dose of 30mg/Kg, ip.; type: functional; method in brief: as §2
[7] = molecular target: T3, Polyunsaturated fatty acid 5-lipoxygenase (Homo sapiens) (UniProt P09917); experiment: Inhibition of human neutrophil 5-lipoxygenase at the concentration of 0.1 uM
T3 sequence (whole entry): T1 sequence (P09917 whole entry)
Method in brief: (§3)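 5-LO activity measured in human peripheral blood leukocytes. Percent inhibition at a single test concentration is compared with untreated control, with significance by ANOVA and Tukey's multiple comparisons test (p < 0.05).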

[8] = molecular target: T3, Polyunsaturated fatty acid 5-lipoxygenase (Homo sapiens); experiment: (§4) Inhibition of human neutrophil 5-lipoxygenase at the concentration of 1 uM; method in brief: as §3
[9] = molecular target: T2, Cyclooxygenase; experiment: (§5) Inhibition of human platelet Prostaglandin G/H synthase at the concentration of 10 uM; type: functional
Method in brief: (§6)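 CO activity measured in human platelets. Percent inhibition at a single test concentration is compared with untreated control, with significance by ANOVA and Tukey's multiple comparisons test (p < 0.05).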

[10] = molecular target: T2, Cyclooxygenase; experiment: (§7) Inhibition of human platelet Prostaglandin G/H synthase at the concentration of 1 uM; type: functional; method in brief: as §6
[11] = molecular target: T3, Polyunsaturated fatty acid 5-lipoxygenase (Homo sapiens); experiment: Inhibition of lipoxygenase at the concentration of 0.1 uM; method in brief: as §3
[12] = molecular target: T3, Polyunsaturated fatty acid 5-lipoxygenase (Homo sapiens); experiment: Inhibition of lipoxygenase at the concentration of 1 uM; method in brief: as §3
[13] = as §5; method in brief: as §6
[14] = molecular target: T2, Cyclooxygenase; experiment: as §7; method in brief: as §6
[15] = tested on: Cavia porcellus; experiment: Inhibition of antigen-induced ileukotriene-mediated bronchoconstriction in conscious guinea pig at the dose of 300mg/Kg, po.; type: functional
[16] = tested on: Cavia porcellus; experiment: Inhibition of antigen-induced leukotriene-mediated bronchoconstriction in conscious guinea pig at the dose of 100mg/Kg, po.; type: functional
[17] = tested on: Cavia porcellus; experiment: Inhibition of antigen-induced leukotriene-mediated bronchoconstriction in conscious guinea pig at the dose of 30mg/Kg, po.; type: functional
[18] = tested on: Cavia porcellus; experiment: Inhibition of antigen-induced leukotriene-mediated bronchoconstriction in conscious guinea pigat the dose of 100mg/Kg, ip; type: functional; method in brief: as §2
[19] = tested on: Cavia porcellus; experiment: Inhibition of antigen-induced leukotriene-mediated bronchoconstriction in conscious guinea pig at the dose of 10mg/Kg, ip; type: functional; method in brief: as §2
[20] = molecular target: T3, Polyunsaturated fatty acid 5-lipoxygenase (Homo sapiens); experiment: as §4; type: functional; method in brief: as §3

Compound	IC50 [1]	inhibition in vivo at 30 mg/kg [3]	IC50 [4]	inhibition [11]	inhibition [12]	inhibition [13]	inhibition [14]	further results
CCCc1cc(/C=C/c2cccs2)cc(OC)c1O	86 nM	57%	1300 nM					Inhibition [2]: 77%; Inhibition [5]: 54%
Cc1cccc(/C=C/c2cc(C)c(O)c(C)c2)c1	130 nM		2500 nM					inhibition in vivo at 30 mg/kg [6]: 49%
CCc1cc(/C=C/c2cccnc2)cc(CC)c1O	< 1000 nM		< 10000 nM					inhibition [7]: 36%; inhibition [8]: 86%; inhibition [9]: 82%; inhibition [10]: 20%
Cc1ccc(/C=C/c2cc(C)c(O)c(C)c2)cc1	290 nM		3200 nM					inhibition in vivo at 30 mg/kg [6]: 59%
Cc1cc(/C=C/c2ccc(F)cc2)cc(C)c1O [ENOFELAST]	120 nM		1300 nM					inhibition in vivo at 30 mg/kg [6]: 43%
Cc1cc(/C=C/c2ccncc2)cc(C)c1O	1000 nM		> 10000 nM	1%	51%	17%	0%	
Cc1cc(/C=C/c2ccccc2C(F)(F)F)cc(C)c1O	< 1000 nM		< 1000 nM	14%	94%	72%	76%	
CC(C)(C)c1cc(/C=C/c2cccnc2)cc(C(C)(C)C)c1O	1700 nM							Inhibition [2]: 0%; inhibition in vivo at 300 mg/kg [15]: 7.7%; inhibition in vivo at 100 mg/kg [16]: -2%; inhibition in vivo at 30 mg/kg [17]: -24%; inhibition in vivo at 100 mg/kg [18]: 10%; Inhibition [5]: 0%
Cc1cc(/C=C/c2cc(F)cc(F)c2)cc(C)c1O	< 1000 nM		1000 nM	6%	81%	74%	50%	
Cc1cc(/C=C/c2cccs2)cc(C)c1O	54 nM	70.3%	780 nM					Inhibition [2]: 78%; inhibition in vivo at 10 mg/kg [19]: 34.5%; Inhibition [5]: 95%
Cc1cc(/C=C/c2ccccc2C(=O)O)cc(C)c1O	> 1000 nM		> 10000 nM			25%	16%	inhibition [20]: 12%
Cc1cc(/C=C/c2c(F)cccc2F)cc(C)c1O	< 1000 nM		< 1000 nM	12%	96%	94%	73%	
Cc1cc(/C=C/c2ccc3ccccc3c2)cc(C)c1O	< 1000 nM		< 10000 nM	16%	61%	66%	37%	
Cc1cc(/C=C/c2ccsc2)cc(C)c1O	45 nM	26%	< 10000 nM			96%	38%	
CCc1cc(/C=C/c2ccc(C)cc2)cc(CC)c1O	< 1000 nM		< 10000 nM	21%	91%	73%	35%	
CCc1cc(/C=C/c2cccs2)cc(OC)c1O	90 nM	51%	1400 nM					
CCCC/C(=C\c1cc(C)c(O)c(C)c1)c1ccc(F)cc1	< 1000 nM		1000 nM	17%	93%	86%	52%	
COc1ccc(/C=C/c2cc(C)c(O)c(C)c2)cc1	91 nM	28%	1500 nM					
COc1cc(/C=C/c2cccs2)cc(C)c1O	86 nM	41%	3100 nM					
